Measurements: PMC11382307 (Asian Journal of Pharmaceutical Sciences, 2024)

Tested on: bEnd.3 cells
Assay: In vitro cellular uptake in bEnd.3 cells
Type: in vitro ADME
Settings: for cellular uptake observed by confocal imaging: 10 µM FITC-labelled peptide or free FITC, confocal microscopy
Method in brief: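 bEnd.3 cells were seeded at 5 × 10^4/cm2 for 24 h, untreated or pretreated with poly-lysine (4 kDa, 20 µM, 1 h). They were exposed to 10 µM FITC-peptide or free FITC for 10 min, 30 min or 2 h, washed with cold PBS and fixed in 4 % PFA. Staining was DiD (10 µM, 30 min) or Hoechst, followed by confocal imaging. Flow cytometry was run on trypsinised cells (Ex 488/Em 525 nm). Mean ± SD, n = 3.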

[1] = 10 µM FITC-labelled peptide, 2 h, flow cytometry, n = 3

| Molecule | cellular uptake observed by confocal imaging (2 h) | adsorption to cell membrane (10 µM FITC-labelled peptide, 10 min, confocal) | cellular uptake relative to HNSS [1] [%] | fluorescence intensity of cellular uptake relative to HNG [1] [fold] |
| --- | --- | --- | --- | --- |
| O=C1OC2(c3ccc(O)cc3Oc3cc(O)ccc32)c2ccc(N=C=S)cc21 [free FITC, reference compound] | weak cellular uptake | – | – | – |
| MAPRGFSCLLLLTGEIDLPVKRRAGGR(d)-Dmt-KF-NH2 [HNRS] | weak cellular uptake | adsorbed on the plasma membrane | 13.9 | 1.5 |
